The target of assay [1] is Hepatocyte growth factor receptor (Homo sapiens) (UniProt P08581). Nature of the assay: Inhibition of recombinant MET at <10 uM by radiometric kinase assay. The procedure, abridged: (§1)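 Recombinant kinases were tested in a radiometric 33P-ATP assay in 60 mM HEPES-NaOH pH 7.5 with 3 mM MgCl2 and 3 mM MnCl2, with compound added in 10% DMSO. Incubation was 80 min at 30 °C, stopped with 2% phosphoric acid and washed. 33P incorporation was scintillation-counted, and activity was scaled between no-enzyme and no-inhibitor controls.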

Assay [2] concerns the target T1, Serine/threonine-protein kinase PLK1 (Homo sapiens, UniProt P53350). Nature of the assay: Inhibition of recombinant PLK1 using RBERCHKtide as substrate assessed as inhibition of [33P]Phosphate incorporation into substrate at <10 uM after 80 mins by scintillation counting. The procedure, abridged: (§2)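 PLK1 (recombinant) was phosphorylating RBER-CHKtide at 2000 ng/50 µL with [33P]-ATP (about 5×10^5 cpm/well). Buffer was 60 mM HEPES-NaOH pH 7.5 with 3 mM MgCl2 and 3 mM MnCl2. After 80 min at 30 °C, 2% phosphoric acid stopped the reaction and wells were washed with saline. Incorporated 33P was counted, with residual activity relative to enzyme-free and inhibitor-free controls.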

In assay [3] the target is T2, Focal adhesion kinase 1 (Homo sapiens, UniProt Q05397). Nature of the assay: Inhibition of recombinant FAK using poly(Glu,Tyr)4 as substrate assessed as inhibition of [33P]Phosphate incorporation into substrate at <10 uM after 80 mins by scintillation counting. In a few lines:
(§3)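 FAK and VEGF-R2 were each tested as recombinant kinase with poly(Glu,Tyr)4:1 substrate at 125 ng/50 µL and [33P]-ATP (about 5×10^5 cpm/well). Buffer was 60 mM HEPES-NaOH pH 7.5 with 3 mM MgCl2 and 3 mM MnCl2. Reactions ran 80 min at 30 °C and were quenched with 2% phosphoric acid and washed with 0.9% NaCl. Scintillation counts were normalised between no-enzyme and uninhibited controls.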
Target sequence in this assay (Q05397 2-1052 limits assumed): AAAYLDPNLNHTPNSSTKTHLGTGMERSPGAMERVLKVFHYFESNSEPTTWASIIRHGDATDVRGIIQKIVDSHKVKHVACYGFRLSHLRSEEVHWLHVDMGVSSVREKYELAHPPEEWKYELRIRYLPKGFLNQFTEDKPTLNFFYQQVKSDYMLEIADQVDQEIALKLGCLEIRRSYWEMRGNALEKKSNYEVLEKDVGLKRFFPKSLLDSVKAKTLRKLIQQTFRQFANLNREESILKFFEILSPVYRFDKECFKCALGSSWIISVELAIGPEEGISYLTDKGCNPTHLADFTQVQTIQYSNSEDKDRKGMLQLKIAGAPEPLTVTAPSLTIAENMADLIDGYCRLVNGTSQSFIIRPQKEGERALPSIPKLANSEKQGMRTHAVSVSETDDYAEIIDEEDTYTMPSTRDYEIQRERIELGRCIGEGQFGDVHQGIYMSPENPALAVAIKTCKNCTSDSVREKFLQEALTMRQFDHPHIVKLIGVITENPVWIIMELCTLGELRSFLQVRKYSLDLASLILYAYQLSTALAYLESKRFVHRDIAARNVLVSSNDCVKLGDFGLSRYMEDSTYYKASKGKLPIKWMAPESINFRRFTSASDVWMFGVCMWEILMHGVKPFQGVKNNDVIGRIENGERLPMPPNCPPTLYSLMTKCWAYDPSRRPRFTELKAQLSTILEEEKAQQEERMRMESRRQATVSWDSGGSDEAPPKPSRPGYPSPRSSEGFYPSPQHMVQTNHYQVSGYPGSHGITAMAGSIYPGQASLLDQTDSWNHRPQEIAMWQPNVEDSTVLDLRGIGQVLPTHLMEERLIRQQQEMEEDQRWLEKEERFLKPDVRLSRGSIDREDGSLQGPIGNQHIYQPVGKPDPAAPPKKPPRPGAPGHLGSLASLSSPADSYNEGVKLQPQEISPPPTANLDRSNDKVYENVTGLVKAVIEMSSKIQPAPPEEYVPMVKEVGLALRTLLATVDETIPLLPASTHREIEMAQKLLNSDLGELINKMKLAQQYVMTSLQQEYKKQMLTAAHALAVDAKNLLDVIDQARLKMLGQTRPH

The target of assay [4] is T3, NUAK family SNF1-like kinase 1 (Homo sapiens) (UniProt O60285).
T3 sequence (whole entry): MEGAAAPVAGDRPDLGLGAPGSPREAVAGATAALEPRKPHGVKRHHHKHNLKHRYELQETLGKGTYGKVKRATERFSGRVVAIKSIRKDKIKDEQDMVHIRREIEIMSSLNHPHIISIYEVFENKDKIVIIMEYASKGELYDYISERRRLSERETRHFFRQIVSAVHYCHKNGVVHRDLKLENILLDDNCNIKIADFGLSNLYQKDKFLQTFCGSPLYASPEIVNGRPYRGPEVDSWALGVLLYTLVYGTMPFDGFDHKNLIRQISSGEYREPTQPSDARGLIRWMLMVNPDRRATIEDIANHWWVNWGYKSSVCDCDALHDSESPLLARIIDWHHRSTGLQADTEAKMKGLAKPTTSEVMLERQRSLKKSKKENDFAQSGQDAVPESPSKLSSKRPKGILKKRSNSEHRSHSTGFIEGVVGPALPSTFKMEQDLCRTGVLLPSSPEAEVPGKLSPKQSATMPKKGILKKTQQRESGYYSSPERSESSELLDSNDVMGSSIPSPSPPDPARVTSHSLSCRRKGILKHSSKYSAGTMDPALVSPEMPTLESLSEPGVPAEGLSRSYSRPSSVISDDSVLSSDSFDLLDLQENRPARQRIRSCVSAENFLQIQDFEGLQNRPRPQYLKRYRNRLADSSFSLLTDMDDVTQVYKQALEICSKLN
Nature of the assay: Inhibition of recombinant ARK5 at <10 uM by radiometric kinase assay. In a few lines: as §1

Assay [5] has as its target T2, Focal adhesion kinase 1. Nature of the assay: Inhibition of recombinant FAK using poly(Glu,Tyr)4 as substrate assessed as inhibition of [33P]Phosphate incorporation into substrate after 80 mins by scintillation counting.
Assay [6] addresses T4, Vascular endothelial growth factor receptor 2 (Homo sapiens, UniProt P35968). Nature of the assay: Inhibition of recombinant VEGFR2 using poly(Glu,Tyr)4 as substrate assessed as inhibition of [33P]Phosphate incorporation into substrate at <10 uM after 80 mins by scintillation counting. The procedure, abridged:
as §3

For assay [7], the target named is T4, Vascular endothelial growth factor receptor 2. Nature of the assay: Inhibition of recombinant VEGFR2 using poly(Glu,Tyr)4 as substrate assessed as inhibition of [33P]Phosphate incorporation into substrate after 80 mins by scintillation counting.
For assay [8], the target named is Insulin-like growth factor 1 receptor (Homo sapiens) (UniProt P08069). Nature of the assay: Inhibition of recombinant IGF1R at <10 uM by radiometric kinase assay. The procedure, abridged:
as §1

Assay [9] concerns the target Serine/threonine-protein kinase N1 (Homo sapiens) (UniProt Q16512). Nature of the assay: Inhibition of recombinant PRK1 at <10 uM by radiometric kinase assay. In a few lines:
as §1

Assay [10] addresses Proto-oncogene tyrosine-protein kinase Src (Homo sapiens) (UniProt P12931). Nature of the assay: Inhibition of recombinant SRC at <10 uM by radiometric kinase assay. The procedure, abridged: as §1
Assay [11] concerns the target Tyrosine-protein kinase receptor UFO (Homo sapiens) (UniProt P30530). Nature of the assay: Inhibition of recombinant AXL at <10 uM by radiometric kinase assay. In a few lines: as §1
Assay [12] concerns the target T5, RAC-alpha serine/threonine-protein kinase (Homo sapiens, UniProt P31749). Nature of the assay: Inhibition of recombinant AKT1 using GSK3 as substrate assessed as inhibition of [33P]Phosphate incorporation into substrate at <10 uM after 80 mins by scintillation counting. In a few lines: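 Recombinant AKT1 was assayed radiometrically with [33P]-ATP (about 5×10^5 cpm/well) and GSK3(14-27) substrate at 2000 ng/50 µL. Buffer was 60 mM HEPES-NaOH pH 7.5 with 3 mM MgCl2 and 3 mM MnCl2, and compound was added in 10% DMSO. After 80 min at 30 °C the reaction was stopped with 2% phosphoric acid, washed with 0.9% NaCl and 33P incorporation counted by scintillation. Residual activity was set against no-enzyme and no-inhibitor controls.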

For assay [13], the target named is T6, Aurora kinase B (Homo sapiens, UniProt Q96GD4). Nature of the assay: Inhibition of recombinant Aurora B using tetra(LRRWSLG) as substrate assessed as inhibition of [33P]Phosphate incorporation into substrate at <10 uM after 80 mins by scintillation counting. The procedure, abridged:
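Recombinant Aurora B was assayed with [33P]-ATP (about 5×10^5 cpm/well) and tetra(LRRWSLG) substrate at 500 ng/50 µL. Buffer was 60 mM HEPES-NaOH pH 7.5 with 3 mM MgCl2 and 3 mM MnCl2. Incubation ran 80 min at 30 °C and was stopped with 2% phosphoric acid, then washed with saline. Bound 33P was counted by scintillation, with activity normalised to no-enzyme (0%) and no-inhibitor (100%) controls.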

The target of assay [14] is T6, Aurora kinase B. Nature of the assay: Inhibition of recombinant Aurora B using tetra(LRRWSLG) as substrate assessed as inhibition of [33P]Phosphate incorporation into substrate after 80 mins by scintillation counting.
Assay [15] concerns the target T1, Serine/threonine-protein kinase PLK1. Nature of the assay: Inhibition of recombinant PLK1 using RBERCHKtide as substrate assessed as inhibition of [33P]Phosphate incorporation into substrate after 80 mins by scintillation counting. In a few lines:
as §2

Assay [16] addresses T5, RAC-alpha serine/threonine-protein kinase. Nature of the assay: Inhibition of recombinant AKT1 using GSK3 as substrate assessed as inhibition of [33P]Phosphate incorporation into substrate after 80 mins by scintillation counting. The procedure, abridged: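 Recombinant AKT1 was assayed radiometrically with [33P]-ATP (about 5×10^5 cpm/well) and GSK3(14-27) substrate at 2000 ng/50 µL. Buffer was 60 mM HEPES-NaOH pH 7.5 with 3 mM MgCl2 and 3 mM MnCl2, and compound was added in 10% DMSO. After 80 min at 30 °C the reaction was stopped with 2% phosphoric acid, washed with 0.9% NaCl and 33P incorporation counted by scintillation.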

For orientation: IC50 means the concentration that inhibits the measured activity by half.

Activity calls are given as the source filed them. No cut-off for these calls is given here. A value given as a limit tells only on which side of the number the result lay.

Sequence of Serine/threonine-protein kinase N1 (Homo sapiens) (Q16512 2-942 limits assumed): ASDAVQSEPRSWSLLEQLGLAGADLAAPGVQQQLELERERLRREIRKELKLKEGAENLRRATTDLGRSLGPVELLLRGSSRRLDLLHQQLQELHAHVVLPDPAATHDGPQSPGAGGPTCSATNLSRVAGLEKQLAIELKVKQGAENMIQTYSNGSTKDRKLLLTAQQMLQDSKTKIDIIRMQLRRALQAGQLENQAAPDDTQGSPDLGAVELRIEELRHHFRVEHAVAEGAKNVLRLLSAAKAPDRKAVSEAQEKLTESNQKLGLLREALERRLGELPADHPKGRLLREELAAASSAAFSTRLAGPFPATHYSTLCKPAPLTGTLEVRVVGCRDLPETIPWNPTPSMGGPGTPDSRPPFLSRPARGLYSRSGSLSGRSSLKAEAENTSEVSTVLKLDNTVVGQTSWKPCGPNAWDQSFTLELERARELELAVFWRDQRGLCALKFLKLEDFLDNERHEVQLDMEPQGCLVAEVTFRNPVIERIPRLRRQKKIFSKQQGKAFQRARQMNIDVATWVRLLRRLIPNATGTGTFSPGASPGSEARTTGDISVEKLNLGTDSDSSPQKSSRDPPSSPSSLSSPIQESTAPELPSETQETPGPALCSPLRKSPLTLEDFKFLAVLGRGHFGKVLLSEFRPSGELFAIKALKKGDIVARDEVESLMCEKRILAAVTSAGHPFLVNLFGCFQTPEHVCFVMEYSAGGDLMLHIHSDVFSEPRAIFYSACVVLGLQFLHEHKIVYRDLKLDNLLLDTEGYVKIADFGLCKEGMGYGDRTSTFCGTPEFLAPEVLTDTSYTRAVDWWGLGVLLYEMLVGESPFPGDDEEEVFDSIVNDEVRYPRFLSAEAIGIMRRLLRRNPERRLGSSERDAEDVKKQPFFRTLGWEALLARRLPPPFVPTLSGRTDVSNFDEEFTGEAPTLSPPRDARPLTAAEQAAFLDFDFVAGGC
Sequence of Proto-oncogene tyrosine-protein kinase Src (Homo sapiens) (P12931 2-536 limits assumed): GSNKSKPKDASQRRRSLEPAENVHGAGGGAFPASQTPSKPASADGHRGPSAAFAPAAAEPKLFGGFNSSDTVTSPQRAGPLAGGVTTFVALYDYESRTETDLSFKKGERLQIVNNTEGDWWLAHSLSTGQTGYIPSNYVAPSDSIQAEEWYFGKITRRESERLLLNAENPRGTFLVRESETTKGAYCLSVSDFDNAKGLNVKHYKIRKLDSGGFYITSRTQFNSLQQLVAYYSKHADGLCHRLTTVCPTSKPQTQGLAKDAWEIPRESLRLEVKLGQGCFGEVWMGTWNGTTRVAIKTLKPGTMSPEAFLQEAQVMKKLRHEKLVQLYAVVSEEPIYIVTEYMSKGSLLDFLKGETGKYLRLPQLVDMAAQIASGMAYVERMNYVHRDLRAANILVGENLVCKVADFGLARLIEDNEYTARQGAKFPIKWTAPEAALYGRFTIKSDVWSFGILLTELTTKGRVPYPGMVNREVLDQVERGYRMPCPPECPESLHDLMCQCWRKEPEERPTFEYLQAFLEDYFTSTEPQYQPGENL
Sequence of Insulin-like growth factor 1 receptor (Homo sapiens) (P08069 31-736 limits assumed): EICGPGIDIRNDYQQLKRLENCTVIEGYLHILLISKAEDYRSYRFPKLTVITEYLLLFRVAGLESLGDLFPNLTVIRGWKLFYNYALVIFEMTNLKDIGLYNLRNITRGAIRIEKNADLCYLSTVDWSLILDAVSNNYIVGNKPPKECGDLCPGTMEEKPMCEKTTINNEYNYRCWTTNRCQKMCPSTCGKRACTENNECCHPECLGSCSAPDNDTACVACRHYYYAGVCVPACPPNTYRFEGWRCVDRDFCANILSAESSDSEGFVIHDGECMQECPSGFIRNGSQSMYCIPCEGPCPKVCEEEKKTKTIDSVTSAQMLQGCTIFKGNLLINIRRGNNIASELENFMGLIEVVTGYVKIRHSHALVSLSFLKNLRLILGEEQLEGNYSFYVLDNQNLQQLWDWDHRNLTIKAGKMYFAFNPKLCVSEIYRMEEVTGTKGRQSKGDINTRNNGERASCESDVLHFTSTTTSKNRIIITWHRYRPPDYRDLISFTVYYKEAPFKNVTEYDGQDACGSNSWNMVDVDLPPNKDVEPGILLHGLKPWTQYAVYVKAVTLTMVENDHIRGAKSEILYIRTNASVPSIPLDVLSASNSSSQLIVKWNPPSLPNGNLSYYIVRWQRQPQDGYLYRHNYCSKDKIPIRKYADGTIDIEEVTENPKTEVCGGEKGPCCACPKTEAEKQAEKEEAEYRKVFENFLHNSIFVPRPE
Sequence of Insulin-like growth factor 1 receptor (Homo sapiens) (P08069 741-1367 limits assumed): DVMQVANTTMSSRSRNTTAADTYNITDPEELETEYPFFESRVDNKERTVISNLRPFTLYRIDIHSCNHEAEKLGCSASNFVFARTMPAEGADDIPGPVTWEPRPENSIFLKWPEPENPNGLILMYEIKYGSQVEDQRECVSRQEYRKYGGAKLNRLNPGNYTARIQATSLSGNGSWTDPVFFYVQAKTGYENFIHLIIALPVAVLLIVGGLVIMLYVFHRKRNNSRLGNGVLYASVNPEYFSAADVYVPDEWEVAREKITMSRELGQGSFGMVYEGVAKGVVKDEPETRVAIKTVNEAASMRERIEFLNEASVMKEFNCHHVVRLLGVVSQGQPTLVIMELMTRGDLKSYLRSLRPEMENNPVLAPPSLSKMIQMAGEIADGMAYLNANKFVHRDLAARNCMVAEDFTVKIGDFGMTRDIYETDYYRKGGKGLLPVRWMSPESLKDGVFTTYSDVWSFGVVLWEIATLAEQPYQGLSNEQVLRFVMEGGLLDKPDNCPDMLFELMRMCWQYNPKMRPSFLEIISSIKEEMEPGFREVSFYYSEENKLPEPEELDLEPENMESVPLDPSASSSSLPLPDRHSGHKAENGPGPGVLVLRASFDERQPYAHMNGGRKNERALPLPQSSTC
T5 sequence (P31749 whole entry): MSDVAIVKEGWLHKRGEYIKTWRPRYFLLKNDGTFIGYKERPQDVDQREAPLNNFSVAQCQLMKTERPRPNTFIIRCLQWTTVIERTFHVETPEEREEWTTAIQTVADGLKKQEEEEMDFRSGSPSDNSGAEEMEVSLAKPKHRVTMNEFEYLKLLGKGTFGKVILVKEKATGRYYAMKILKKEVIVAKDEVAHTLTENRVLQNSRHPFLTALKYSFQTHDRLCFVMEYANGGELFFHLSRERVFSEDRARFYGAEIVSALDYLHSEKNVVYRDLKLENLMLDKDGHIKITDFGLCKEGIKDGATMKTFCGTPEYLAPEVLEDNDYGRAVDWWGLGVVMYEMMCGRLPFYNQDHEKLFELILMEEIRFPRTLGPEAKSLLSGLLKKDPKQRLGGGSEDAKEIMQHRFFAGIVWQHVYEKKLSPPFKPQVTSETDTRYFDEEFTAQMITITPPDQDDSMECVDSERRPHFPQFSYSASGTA
T6 sequence (Q96GD4 whole entry): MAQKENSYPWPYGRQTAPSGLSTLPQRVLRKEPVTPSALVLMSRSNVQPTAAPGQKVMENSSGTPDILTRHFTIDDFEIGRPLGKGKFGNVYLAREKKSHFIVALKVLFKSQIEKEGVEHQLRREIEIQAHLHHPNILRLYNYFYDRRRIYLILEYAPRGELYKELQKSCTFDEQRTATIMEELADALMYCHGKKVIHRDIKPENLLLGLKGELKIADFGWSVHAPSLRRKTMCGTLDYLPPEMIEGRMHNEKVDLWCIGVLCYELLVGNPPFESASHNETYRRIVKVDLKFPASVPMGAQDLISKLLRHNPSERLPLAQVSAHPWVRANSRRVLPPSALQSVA

Regarding `Cn1c(=O)c2ccc(-c3nc4ccccc4n3C)nc2n(C)c1=O`, the inhibition result in [1], in assay [2], in assay [3], in assay [4], in assay [6] and in [8] was “inactive” each time. For the same molecule, the inhibition result in [9], in [10], in [11] and in assay [12] was “inactive” in each case. Further, the IC50 in assay [5] came to 92 µM; in assay [7], 85 µM.
Regarding `Cn1c(-c2ccnc(Nc3ccccc3)n2)nc2ccccc21`, the inhibition result in assay [1], in assay [2], in [3], in [13], in [4] and in assay [6] was “inactive” each time. For the same molecule, the inhibition entry in [8], in assay [9], in assay [10], in [11] and in [12] was “inactive” throughout. Besides, the IC50 is above 100 µM in [14]; 38 µM in [5]; 13.4 µM in assay [7]; 60 µM in [15]; above 100 µM in [16].
On to `Cc1ccc(Nc2nccc(-c3nc4ccccc4n3C)n2)cc1`, for which the inhibition entry in assay [1], in assay [2], in assay [3], in assay [4], in assay [6] and in [8] was “inactive” each time. Moreover, the inhibition result in [9], in assay [10], in [11] and in [12] was “inactive” throughout. In addition, the IC50 in [5] was found to be 58 µM; in [7], 25 µM.
As for `CCOc1ccc(Nc2nccc(-c3nc4ccccc4n3C)n2)cc1`, the inhibition result in [1], in [2], in assay [3], in assay [13], in assay [4] and in assay [6] was “inactive” each time. Also, the inhibition result in assay [8], in [9], in assay [10], in assay [11] and in assay [12] was “inactive” throughout. Moreover, the half-maximal inhibitory concentration (IC50) in assay [14], in [5], in [7], in assay [15] and in assay [16] was above 100 µM each time.
With `Cn1c(-c2ccnc(Nc3ccc(N4CCOCC4)cc3)n2)nc2ccccc21`, the inhibition entry in assay [1], in [2], in assay [3], in [13], in assay [4] and in assay [6] was “inactive” each time. Also, the inhibition result in [8], in [9], in assay [10], in [11] and in assay [12] was “inactive” in each case. The concentration for half-maximal inhibition (IC50) was above 100 µM in [14]; 24 µM in assay [5]; 69 µM in assay [7]; above 100 µM in assay [15]; above 100 µM in assay [16].
Turning to `Cn1c(-c2ccnc(Nc3ccc(Cl)cc3)n2)nc2ccccc21`, the inhibition result in assay [1], in assay [2], in [3], in [4], in [6] and in assay [8] was “inactive” throughout. For the same molecule, the inhibition entry in [9], in [10], in [11] and in [12] was “inactive” each time. In addition, the IC50 in assay [5] came to 69 µM; in assay [7], 38 µM; in [16] it was 41 µM.
With `COc1ccc(Nc2nccc(-c3nc4ccccc4n3C)n2)cc1`, the inhibition result in [1], in assay [2], in [3], in assay [13], in assay [4] and in assay [6] was “inactive” in each case. For the same molecule, the inhibition result in assay [8], in assay [9], in [10], in assay [11] and in assay [12] was “inactive” in each case. Also, the IC50 in assay [14] worked out at 62 µM; in assay [5], 27 µM; in assay [7], 44 µM; in assay [15] it was 15 µM; in assay [16], 75 µM.

(Values after ChEMBL document CHEMBL2034932, “2-Anilino-4-(benzimidazol-2-yl)pyrimidines--a multikinase inhibitor scaffold with antiproliferative activity toward cancer cell lines” (Eur J Med Chem, 2012).)
